Measured values taken from ChEMBL document CHEMBL1121660, “Haloacetamido analogues of 2-amino-2-deoxy-D-mannose. Syntheses and effects on tumor-bearing mice” (J Med Chem, 1981).

Legend:
L1210 [1] = assay: Percent of control (thymidine incorporation in vitro) at 2.5 mM in L1210 leukemia cells in vitro of B6D2F1 mice; format: functional, Mus musculus
Mus musculus [2] = assay: In vivo chemotherapy of Ehrlich tumor in B6D2F1 mice at a dose of 0.42 (mmol/kg)/day was expressed as number of survivors on 60-day/number of treated;0/8; format: functional
Mus musculus [3] = assay: In vivo chemotherapy of Ehrlich tumor in B6D2F1 mice at a dose of 0.42 (mmol/kg)/day expressed as number days after tumor challenge; format: functional
Mus musculus [4] = assay: In vivo chemotherapy of Ehrlich tumor in B6D2F1 mice at a dose of 3.7 (mmol/kg)/day expressed as number days after tumor challenge; format: functional
Mus musculus [5] = assay: In vivo chemotherapy of Ehrlich tumor in B6D2F1 mice at a dose of 3.7 (mmol/kg)/day was expressed as number of survivors on 60-day/number of treated; 1/5; format: functional
L1210 [6] = assay: Compound was tested for concentration that inhibited thymidine incorporation in vitro by 50%; format: functional, cell-based, Mus musculus
Summary of the method: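 Ascites L1210 cells from DBA/2 passage hosts (harvested 5 days after ip implant of 10⁶ cells), washed in 0.85% NaCl and suspended at 2 × 10⁷/mL in RPMI-1640. Exposed 1 h at 37 °C in RPMI-1640 with 10% FBS; tetra-O-acetates added from ethanol solution, free sugars dissolved directly in medium. Cells washed and plated, then pulsed with [³H]thymidine (1.0 μCi/well) for 15 h. TCA-washed cells counted by scintillation. Ethanol-matched controls. IC50 reported as mean ± SE (≥3 determinations) or range (2).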

Mus musculus [7] = assay: In vivo chemotherapy of Ehrlich tumor in B6D2F1 mice at a dose of 0.12 (mmol/kg)/day expressed as number days after tumor challenge; format: functional
Mus musculus [8] = assay: In vivo chemotherapy of Ehrlich tumor in B6D2F1 mice at a dose of 0.42 (mmol/kg)/day was expressed as number of survivors on 60-day/number of treated; 0/5; format: functional
Mus musculus [9] = assay: In vivo chemotherapy of Ehrlich tumor in B6D2F1 mice at a dose of 0.71 (mmol/kg)/day was expressed as number of survivors on 60-day/number of treated; 1/8; format: functional
[10] = Compound was tested for lethal dose administered in single dose intraperitoneally that killed 50% of the animals; format: ADME, organism-based; conditions: mouse, in vivo, ip
Mus musculus [11] = assay: In vivo chemotherapy of Ehrlich tumor in B6D2F1 mice at a dose of 0.71 (mmol/kg)/day was expressed as number of survivors on 60-day/number of treated; 8/8; format: functional
Mus musculus [12] = assay: In vivo chemotherapy of Ehrlich tumor in B6D2F1 mice at a dose of 0.35 (mmol/kg)/day expressed as number days after tumor challenge; format: functional
Mus musculus [13] = assay: In vivo chemotherapy of Ehrlich tumor in B6D2F1 mice at a dose of 0.71 (mmol/kg)/day was expressed as number of survivors on 60-day/number of treated; 4/8; format: functional
Mus musculus [14] = assay: In vivo chemotherapy of Ehrlich tumor in B6D2F1 mice at a dose of 0.22 (mmol/kg)/day was expressed as number of survivors on 60-day/number of treated; 4/4
Mus musculus [15] = assay: In vivo chemotherapy of Ehrlich tumor in B6D2F1 mice at a dose of 0.22 (mmol/kg)/day expressed as number days after tumor challenge; format: functional
Mus musculus [16] = assay: In vivo chemotherapy of Ehrlich tumor in B6D2F1 mice at a dose of 0.13 (mmol/kg)/day expressed as number days after tumor challenge; format: functional
Mus musculus [17] = assay: In vivo chemotherapy of Ehrlich tumor in B6D2F1 mice at a dose of […] (mmol/kg)/day expressed as number days after tumor challenge; format: functional
Mus musculus [18] = assay: In vivo chemotherapy of Ehrlich tumor in B6D2F1 mice at a dose of 0.19 (mmol/kg)/day expressed as 60-day survivors (number of survivors/number of treated); 1/8; format: functional
Mus musculus [19] = assay: In vivo chemotherapy of Ehrlich tumor in B6D2F1 mice at a dose of 0.13 (mmol/kg)/day was expressed as number of survivors on 60-day/number of treated; 3/8; format: functional
Mus musculus [20] = assay: In vivo chemotherapy of Ehrlich tumor in B6D2F1 mice at a dose of 0.19 (mmol/kg)/day was expressed as number of survivors on 60-day/number of treated; 1/8; format: functional
Mus musculus [21] = assay: In vivo chemotherapy of Ehrlich tumor in B6D2F1 mice at a dose of 3.2 (mmol/kg)/day was expressed as number of survivors on 60-day/number of treated;2/4; format: functional
Mus musculus [22] = assay: In vivo chemotherapy of Ehrlich tumor in B6D2F1 mice at a dose of 3.2 (mmol/kg)/day expressed as number days after tumor challenge; format: functional
Mus musculus [23] = assay: In vivo chemotherapy of Ehrlich tumor in B6D2F1 mice at a dose of 2.5 (mmol/kg)/day was expressed as number of survivors on 60-day/number of treated; 3/8; format: functional
Mus musculus [24] = assay: In vivo chemotherapy of Ehrlich tumor in B6D2F1 mice at a dose of 2.5 (mmol/kg)/day was expressed as number of survivors on 60-day/number of treated; 5/8; format: functional

In the case of `O=C(CCl)NC1C(O)OC(CO)C(O)C1O` (stereo in doubt; form 1), the “Thymidine incorporation (% of control)” value (L1210 [1]) is reported as 51%.

In the case of `O=C(CF)NC1C(O)OC(CO)C(O)C1O` (stereo in doubt; form 1), the Survivors (Mus musculus [2]) is reported as 0, the “Thymidine incorporation (% of control)” value (L1210 [1]) is reported as 93% and the Days (Mus musculus [3]) is reported as 2.

`O=C(CCl)NC1C(O)OC(CO)C(O)C1O` (stereo in doubt; form 2) gave a Days (Mus musculus [4]) of 4 and a Survivors (Mus musculus [5]) of 1.

In the case of `CC(=O)OCC1OC(OC(C)=O)C(NC(=O)CCl)C(OC(C)=O)C1OC(C)=O` (stereo in doubt; form 2), the IC50 (L1210 [6]; l1210) is reported as 425 µM.

With `O=C(CBr)NC1C(O)OC(CO)C(O)C1O` (stereo in doubt; form 2) the “Thymidine incorporation (% of control)” value (L1210 [1]) was 68%.

`CC(=O)OCC1OC(OC(C)=O)C(NC(=O)CF)C(OC(C)=O)C1OC(C)=O` (stereo in doubt; form 3) gave a Days (Mus musculus [7]) of 1 and a Survivors (Mus musculus [8]) of 0.

In the case of `O=C(CCl)NC1C(O)OC(CO)C(O)C1O` (stereo in doubt; form 3), the “Thymidine incorporation (% of control)” value (L1210 [1]) is reported as 97%.

`CC(=O)OCC1OC(OC(C)=O)C(NC(=O)CBr)C(OC(C)=O)C1OC(C)=O` (stereo in doubt; form 2) showed an IC50 (L1210 [6]; l1210) of 6.5 µM.

`CC(=O)OCC1OC(OC(C)=O)C(NC(=O)CCl)C(OC(C)=O)C1OC(C)=O` (stereo in doubt; form 3) showed a Survivors (Mus musculus [9]) of 1, an LD50 [10] of 1600 µmol/kg and a Survivors (Mus musculus [11]) of 8. For the same molecule, the Days (Mus musculus [12]) was 3, the Survivors (Mus musculus [13]) was 4 and the IC50 (L1210 [6]; l1210) was 143 µM.

`CC(=O)OCC1OC(OC(C)=O)C(NC(=O)CBr)C(OC(C)=O)C1OC(C)=O` (stereo in doubt; form 1) showed an LD50 [10] of 240 µmol/kg.

For `O=C(CBr)NC1C(O)OC(CO)C(O)C1O` (stereo in doubt; form 3), the “Thymidine incorporation (% of control)” value (L1210 [1]) was 95%.

In the case of `CC(=O)OCC1OC(OC(C)=O)C(NC(=O)CF)C(OC(C)=O)C1OC(C)=O` (stereo in doubt; form 2), the IC50 (L1210 [6]; Mus musculus, L1210) is reported as over 1000 µM.

`CC(=O)OCC1OC(OC(C)=O)C(NC(=O)CBr)C(OC(C)=O)C1OC(C)=O` (stereo in doubt; form 3) showed a Survivors (Mus musculus [14]) of 4, a Days (Mus musculus [15]) of 1 and a Days (Mus musculus [16]) of 1. It also gave a Days (Mus musculus [17]) of 3, a Survivors (Mus musculus [18]) of 1 and a Survivors (Mus musculus [19]) of 3. The Survivors (Mus musculus [20]) was 1 and the IC50 (L1210 [6]; Mus musculus, L1210) was 9.4 µM.

`CC(=O)OCC1OC(OC(C)=O)C(NC(=O)CCl)C(OC(C)=O)C1OC(C)=O` (stereo in doubt; form 1) showed an IC50 (L1210 [6]; l1210) of 220 µM.

For `O=C(CBr)NC1C(O)OC(CO)C(O)C1O` (stereo in doubt; form 1), the LD50 [10] was over 3200 µmol/kg, the Survivors (Mus musculus [21]) was 2 and the Days (Mus musculus [22]) was 4. The Survivors (Mus musculus [23]) was 3, the “Thymidine incorporation (% of control)” value (L1210 [1]) was 79% and the Survivors (Mus musculus [24]) was 5.
